Laboratory results: ChEMBL document CHEMBL4354820, “Optimizing Targeted Inhibitors of P-Glycoprotein Using Computational and Structure-Guided Approaches” (J Med Chem, 2019)

Each compound was assayed against T1, ATP-dependent translocase ABCB1 (Homo sapiens, UniProt P08183) (assay: Inhibition of P-gp overexpressed in human DU145-TxR cells assessed as increase in cellular accumulation of calcein AM at 2 uM pretreated followed by calcein AM addition by fluorescence imaging analysis). Conditions: not given; call rule not given here.
T1 sequence (P08183 whole entry): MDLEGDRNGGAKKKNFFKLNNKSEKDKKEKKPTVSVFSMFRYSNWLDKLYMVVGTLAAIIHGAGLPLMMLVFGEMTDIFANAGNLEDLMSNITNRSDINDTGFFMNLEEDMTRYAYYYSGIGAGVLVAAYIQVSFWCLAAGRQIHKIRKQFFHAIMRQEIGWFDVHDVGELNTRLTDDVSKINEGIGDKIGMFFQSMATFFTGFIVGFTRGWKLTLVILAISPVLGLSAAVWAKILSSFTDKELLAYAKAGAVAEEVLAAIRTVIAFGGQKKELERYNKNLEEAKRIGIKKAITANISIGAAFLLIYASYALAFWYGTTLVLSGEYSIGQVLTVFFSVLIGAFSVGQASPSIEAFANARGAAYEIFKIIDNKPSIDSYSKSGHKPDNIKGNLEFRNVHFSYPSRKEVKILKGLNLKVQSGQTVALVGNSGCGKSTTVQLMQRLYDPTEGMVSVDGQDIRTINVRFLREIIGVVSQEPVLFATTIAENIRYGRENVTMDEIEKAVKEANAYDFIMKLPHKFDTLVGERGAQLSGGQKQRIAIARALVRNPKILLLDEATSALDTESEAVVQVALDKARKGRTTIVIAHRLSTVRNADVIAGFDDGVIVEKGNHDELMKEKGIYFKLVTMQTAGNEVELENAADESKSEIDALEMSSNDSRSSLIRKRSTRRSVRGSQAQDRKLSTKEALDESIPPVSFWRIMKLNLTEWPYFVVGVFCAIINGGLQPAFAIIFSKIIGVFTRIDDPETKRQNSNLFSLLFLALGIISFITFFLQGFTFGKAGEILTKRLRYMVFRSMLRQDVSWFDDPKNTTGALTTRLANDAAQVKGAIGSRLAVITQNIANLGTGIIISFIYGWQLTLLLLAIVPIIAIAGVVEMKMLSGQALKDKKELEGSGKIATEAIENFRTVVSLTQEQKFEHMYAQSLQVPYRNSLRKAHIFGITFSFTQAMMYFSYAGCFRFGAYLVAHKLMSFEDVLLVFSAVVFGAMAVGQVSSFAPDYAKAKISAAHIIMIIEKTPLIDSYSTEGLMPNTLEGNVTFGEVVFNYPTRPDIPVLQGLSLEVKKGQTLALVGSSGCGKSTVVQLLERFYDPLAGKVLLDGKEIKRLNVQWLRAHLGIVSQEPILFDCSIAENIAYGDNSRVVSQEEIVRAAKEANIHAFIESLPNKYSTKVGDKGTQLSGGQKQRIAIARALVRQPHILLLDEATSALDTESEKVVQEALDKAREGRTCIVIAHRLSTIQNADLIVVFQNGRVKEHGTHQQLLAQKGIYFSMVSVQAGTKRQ
Format: cell-based
Procedure, shortened: (§1)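 Confluent DU145TXR monolayers in phenol red-free RPMI 1640 given 2 μM inhibitor (DMSO vehicle) and 1 μg mL−1 calcein AM, either added together or after a 6 h inhibitor-only preincubation at 37 °C. Calcein fluorescence (ex 485 / em 535 nm) read over 60 min at 20 min intervals. Six replicates, at least two independent experiments.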

Compound | inhibition (INH)
Cc1cc(C)c(-c2cc(NC(=O)CSc3nnc4c(n3)[nH]c3ccccc34)n(-c3ccccc3)n2)cc1C | Active
Cc1cc(C)c(-c2cc(NC(=O)CSCC(=O)Nc3ccc4ncsc4c3)n(-c3ccccc3)n2)cc1C | Active

The compounds below were run against T1, ATP-dependent translocase ABCB1 (assay: Reversal of P-gp mediated multidrug resistance in human DU145-TxR cells overexpressing P-gp assessed as potentiation of paclitaxel-induced cytotoxicity by measuring fold reduction paclitaxel IC50 at 7 uM after 48 hrs by MTT assay relative to paclitaxel alone). Conditions: not given.
Format: cell-based
Procedure, shortened: (§2)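 DU145TXR cells seeded at 3000 per well, 24 h later treated 48 h with paclitaxel alone or with 3, 5, 7 or 10 μM inhibitor in complete medium (DMSO vehicle). MTT 4 h, formazan dissolved in DMSO, A570 read, background subtracted, viability relative to DMSO. IC50 by four-parameter nonlinear fit; eight replicates, at least two experiments. Fold values compare paclitaxel alone or with parent inhibitor.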

Compound | fold change (FC)
Cc1cc(C)c(-c2cc(NC(=O)CSc3nnc4c(n3)[nH]c3ccccc34)n(-c3ccccc3)n2)cc1C | 125
Cc1cc(C)c(-c2cc(NC(=O)CSCC(=O)Nc3ccc4ncsc4c3)n(-c3ccccc3)n2)cc1C | 731

Each compound was assayed against T1, ATP-dependent translocase ABCB1 (assay: Reversal of P-gp mediated multidrug resistance in human DU145-TxR cells overexpressing P-gp assessed as potentiation of paclitaxel-induced cytotoxicity by measuring fold reduction paclitaxel IC50 at 5 uM after 48 hrs by MTT assay relative to paclitaxel alone). Conditions: not given.
Format: cell-based
Procedure, shortened: as §2

Compound | fold change (FC)
Cc1cc(C)c(-c2cc(NC(=O)CSc3nnc4c(n3)[nH]c3ccccc34)n(-c3ccccc3)n2)cc1C | 101
Cc1cc(C)c(-c2cc(NC(=O)CSCC(=O)Nc3ccc4ncsc4c3)n(-c3ccccc3)n2)cc1C | 372

What follows are compounds tested against T1, ATP-dependent translocase ABCB1 (assay: Reversal of P-gp mediated multidrug resistance in human DU145-TxR cells overexpressing P-gp assessed as potentiation of paclitaxel-induced cytotoxicity by measuring fold reduction paclitaxel IC50 at 3 uM after 48 hrs by MTT assay relative to paclitaxel alone). Conditions: not given.
Format: cell-based
Procedure, shortened: as §2

Compound | fold change (FC)
Cc1cc(C)c(-c2cc(NC(=O)CSc3nnc4c(n3)[nH]c3ccccc34)n(-c3ccccc3)n2)cc1C | 5
Cc1cc(C)c(-c2cc(NC(=O)CSCC(=O)Nc3ccc4ncsc4c3)n(-c3ccccc3)n2)cc1C | 12

These compounds were tested against T1, ATP-dependent translocase ABCB1 (assay: Reversal of P-gp mediated multidrug resistance in human DU145-TxR cells overexpressing P-gp assessed as potentiation of paclitaxel-induced cytotoxicity by measuring fold reduction paclitaxel IC50 at 3 uM after 48 hrs by MTT assay relative to parent compound). Conditions: not given.
Format: cell-based
Procedure, shortened: as §2

Compound | fold change (FC)
Cc1cc(C)c(-c2cc(NC(=O)CSc3nnc4c(n3)[nH]c3ccccc34)n(-c3ccccc3)n2)cc1C | 1.5
Cc1cc(C)c(-c2cc(NC(=O)CSCC(=O)Nc3ccc4ncsc4c3)n(-c3ccccc3)n2)cc1C | 3.7

What follows are compounds tested against T1, ATP-dependent translocase ABCB1 (assay: Reversal of P-gp mediated multidrug resistance in human DU145-TxR cells overexpressing P-gp assessed as potentiation of paclitaxel-induced cytotoxicity by measuring fold reduction paclitaxel IC50 at 10 uM after 48 hrs by MTT assay relative to paclitaxel alone). Conditions: not given.
Format: cell-based
Procedure, shortened: as §2

Compound | fold change (FC)
Cc1cc(C)c(-c2cc(NC(=O)CSc3nnc4c(n3)[nH]c3ccccc34)n(-c3ccccc3)n2)cc1C | 125
Cc1cc(C)c(-c2cc(NC(=O)CSCC(=O)Nc3ccc4ncsc4c3)n(-c3ccccc3)n2)cc1C | 2118

What follows are compounds tested against T1, ATP-dependent translocase ABCB1 (assay: Reversal of P-gp mediated multidrug resistance in human DU145-TxR cells overexpressing P-gp assessed as potentiation of paclitaxel-induced cytotoxicity by measuring fold reduction paclitaxel IC50 at 5 uM after 48 hrs by MTT assay relative to parent compound). Conditions: not given.
Format: cell-based
Procedure, shortened: as §2

Compound | fold change (FC)
Cc1cc(C)c(-c2cc(NC(=O)CSc3nnc4c(n3)[nH]c3ccccc34)n(-c3ccccc3)n2)cc1C | 9.2
Cc1cc(C)c(-c2cc(NC(=O)CSCC(=O)Nc3ccc4ncsc4c3)n(-c3ccccc3)n2)cc1C | 34

What follows are compounds tested against T1, ATP-dependent translocase ABCB1 (assay: Reversal of P-gp mediated multidrug resistance in human DU145-TxR cells overexpressing P-gp assessed as potentiation of paclitaxel-induced cytotoxicity by measuring fold reduction paclitaxel IC50 at 7 uM after 48 hrs by MTT assay relative to parent compound). Conditions: not given.
Format: cell-based
Procedure, shortened: as §2

Compound | fold change (FC)
Cc1cc(C)c(-c2cc(NC(=O)CSc3nnc4c(n3)[nH]c3ccccc34)n(-c3ccccc3)n2)cc1C | 3.4
Cc1cc(C)c(-c2cc(NC(=O)CSCC(=O)Nc3ccc4ncsc4c3)n(-c3ccccc3)n2)cc1C | 20

Each compound was assayed against T1, ATP-dependent translocase ABCB1 (assay: Reversal of P-gp mediated multidrug resistance in human DU145-TxR cells overexpressing P-gp assessed as potentiation of paclitaxel-induced cytotoxicity by measuring fold reduction paclitaxel IC50 at 10 uM after 48 hrs by MTT assay relative to parent compound). Conditions: not given.
Format: cell-based
Procedure, shortened: as §2

Compound | fold change (FC)
Cc1cc(C)c(-c2cc(NC(=O)CSc3nnc4c(n3)[nH]c3ccccc34)n(-c3ccccc3)n2)cc1C | 3.4
Cc1cc(C)c(-c2cc(NC(=O)CSCC(=O)Nc3ccc4ncsc4c3)n(-c3ccccc3)n2)cc1C | 27

What follows are compounds tested against T1, ATP-dependent translocase ABCB1 (assay: Inhibition of P-gp overexpressed in human DU145-TxR cells assessed as increase in cellular accumulation of calcein AM at 2 uM preincubated for 6 hrs followed by calcein AM addition by fluorescence imaging analysis). Conditions: not given.
Format: cell-based
Procedure, shortened: as §1

Compound | inhibition (INH)
Cc1cc(C)c(-c2cc(NC(=O)CSc3nnc4c(n3)[nH]c3ccccc34)n(-c3ccccc3)n2)cc1C | Active
Cc1cc(C)c(-c2cc(NC(=O)CSCC(=O)Nc3ccc4ncsc4c3)n(-c3ccccc3)n2)cc1C | Active

These compounds were tested against T2, P-glycoprotein (ABCB1, mouse MDR3) ATPase (Mus musculus, UniProt P21447) (assay: Inhibition of verampil-stimulated ATPase hydrolysis in recombinant mouse MDR3 expressed in Pichia pastoris measured after 30 mins in presence of NADH by coupled enzyme assay (reference value: 100 +/- 8 %)). Conditions: recombinant mouse MDR3 (P-gp) expressed in Pichia pastoris.
T2 sequence (P21447 whole entry): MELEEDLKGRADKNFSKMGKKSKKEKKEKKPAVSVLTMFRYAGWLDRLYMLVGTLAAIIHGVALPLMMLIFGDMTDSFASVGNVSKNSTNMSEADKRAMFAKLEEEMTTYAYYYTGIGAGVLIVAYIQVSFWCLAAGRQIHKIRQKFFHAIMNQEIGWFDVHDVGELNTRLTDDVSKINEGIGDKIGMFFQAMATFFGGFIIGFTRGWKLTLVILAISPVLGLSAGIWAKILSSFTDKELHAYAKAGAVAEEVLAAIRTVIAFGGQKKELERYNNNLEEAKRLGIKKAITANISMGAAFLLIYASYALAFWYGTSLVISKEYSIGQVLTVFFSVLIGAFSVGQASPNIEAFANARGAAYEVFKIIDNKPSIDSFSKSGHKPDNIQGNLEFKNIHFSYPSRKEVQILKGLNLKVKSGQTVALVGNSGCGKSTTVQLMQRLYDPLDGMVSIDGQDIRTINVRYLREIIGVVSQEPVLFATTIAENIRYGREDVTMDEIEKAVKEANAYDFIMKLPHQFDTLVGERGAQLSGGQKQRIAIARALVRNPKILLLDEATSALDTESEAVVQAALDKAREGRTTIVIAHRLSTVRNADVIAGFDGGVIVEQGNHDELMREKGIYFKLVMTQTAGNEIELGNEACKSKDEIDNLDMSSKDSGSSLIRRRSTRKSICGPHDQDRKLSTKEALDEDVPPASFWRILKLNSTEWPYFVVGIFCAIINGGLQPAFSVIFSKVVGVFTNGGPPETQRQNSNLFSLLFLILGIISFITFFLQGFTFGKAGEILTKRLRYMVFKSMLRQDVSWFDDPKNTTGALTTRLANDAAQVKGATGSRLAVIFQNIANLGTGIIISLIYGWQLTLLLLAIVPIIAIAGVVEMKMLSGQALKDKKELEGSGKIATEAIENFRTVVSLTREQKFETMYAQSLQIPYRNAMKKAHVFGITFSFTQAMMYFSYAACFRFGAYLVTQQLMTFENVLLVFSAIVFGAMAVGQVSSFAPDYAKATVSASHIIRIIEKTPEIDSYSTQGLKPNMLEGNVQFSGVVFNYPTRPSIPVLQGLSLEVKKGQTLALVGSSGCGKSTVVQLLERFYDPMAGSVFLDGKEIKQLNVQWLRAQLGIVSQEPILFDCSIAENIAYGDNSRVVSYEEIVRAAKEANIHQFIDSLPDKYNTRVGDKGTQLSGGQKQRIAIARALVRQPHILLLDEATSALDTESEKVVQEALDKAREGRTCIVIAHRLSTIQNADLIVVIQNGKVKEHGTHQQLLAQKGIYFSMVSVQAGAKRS
Parameters: scale not given: the % may be the effect or the level left

Compound | Activity at 0.5 h
Cc1cc(C)c(-c2cc(NC(=O)CSc3nnc4c(n3)[nH]c3ccccc34)n(-c3ccccc3)n2)cc1C | 68%

The compounds below were run against T2, P-glycoprotein (ABCB1, mouse MDR3) ATPase (assay: Effect on verampil-mediated ATPase hydrolysis of recombinant mouse MDR3 expressed in Pichia pastoris measured after 30 mins in presence of NADH by coupled enzyme assay (reference value: 100 +/- 8 %)). Conditions: recombinant mouse MDR3 (P-gp) expressed in Pichia pastoris, read-out: Activity.
Parameters: scale not given: the % may be the effect or the level left

Compound | Activity at 0.5 h
Cc1cc(C)c(-c2cc(NC(=O)CSCC(=O)Nc3ccc4ncsc4c3)n(-c3ccccc3)n2)cc1C | 123%

The compounds below were run against T2, P-glycoprotein (ABCB1, mouse MDR3) ATPase (assay: Stimulation of basal ATPase hydrolysis in recombinant mouse MDR3 expressed in Pichia pastoris measured after 30 mins in presence of NADH by coupled enzyme assay (reference value: 100 +/- 7 %)). Conditions: recombinant mouse MDR3 (P-gp) expressed in Pichia pastoris, read-out: Activity.
Parameters: scale not given: the % may be the effect or the level left

Compound | Activity at 0.5 h
Cc1cc(C)c(-c2cc(NC(=O)CSCC(=O)Nc3ccc4ncsc4c3)n(-c3ccccc3)n2)cc1C | 355%

Each compound was assayed against T2, P-glycoprotein (ABCB1, mouse MDR3) ATPase (assay: Effect on basal ATPase hydrolysis of recombinant mouse MDR3 expressed in Pichia pastoris measured after 30 mins in presence of NADH by coupled enzyme assay (reference value: 100 +/- 7 %)). Conditions: recombinant mouse MDR3 (P-gp) expressed in Pichia pastoris, read-out: Activity.
Parameters: scale not given: the % may be the effect or the level left

Compound | Activity at 0.5 h
Cc1cc(C)c(-c2cc(NC(=O)CSc3nnc4c(n3)[nH]c3ccccc34)n(-c3ccccc3)n2)cc1C | 101%

What follows are compounds tested against T1, ATP-dependent translocase ABCB1 (assay: Inhibition of P-gp overexpressed in human DU145-TxR cells assessed as increase in intracellular compound accumulation after 2.5 hrs in presence of tariquidar by LC-MS/MS analysis). Conditions: not given.
Format: cell-based
Procedure, shortened: (§3)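 P-gp-overexpressing DU145TXR cells exposed to test compounds with or without tariquidar. Intracellular compound measured by LC–MS/MS, with daunorubicin as a transported-substrate control. Ratio is accumulation with tariquidar divided by accumulation without.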

Compound | inhibition (INH)
Cc1cc(C)c(-c2cc(NC(=O)CSCC(=O)Nc3ccc4ncsc4c3)n(-c3ccccc3)n2)cc1C | Active

The compounds below were run against T1, ATP-dependent translocase ABCB1 (assay: Ratio of inhibition of P-gp overexpressed in human DU145-TxR cells assessed as increase in intracellular compound accumulation after 2.5 hrs in presence of tariquidar by LC-MS/MS analysis to Inhibition of P-gp overexpressed in human DU145-TxR cells assessed as decrease in intracellular compound accumulation after 2.5 hrs in absence of tariquidar by LC-MS/MS analysis). Conditions: not given.
Format: cell-based
Procedure, shortened: as §3

Compound | Ratio
Cc1cc(C)c(-c2cc(NC(=O)CSc3nnc4c(n3)[nH]c3ccccc34)n(-c3ccccc3)n2)cc1C | 1
Cc1cc(C)c(-c2cc(NC(=O)CSCC(=O)Nc3ccc4ncsc4c3)n(-c3ccccc3)n2)cc1C | 1.2

These compounds were tested against T3, P-glycoprotein (ABCB1, MDR1) ATPase (Homo sapiens, UniProt P08183) (assay: Inhibition of verampil-stimulated ATPase hydrolysis in recombinant human MDR1 expressed in Pichia pastoris measured after 30 mins in presence of NADH by coupled enzyme assay (reference value: 100 +/- 6 %)). Conditions: recombinant human MDR1 (P-gp) expressed in Pichia pastoris.
T3 sequence (P08183 whole entry): as the sequence (P08183 whole entry) above
Parameters: scale not given: the % may be the effect or the level left

Compound | Activity at 0.5 h
Cc1cc(C)c(-c2cc(NC(=O)CSc3nnc4c(n3)[nH]c3ccccc34)n(-c3ccccc3)n2)cc1C | 66%
Cc1cc(C)c(-c2cc(NC(=O)CSCC(=O)Nc3ccc4ncsc4c3)n(-c3ccccc3)n2)cc1C | 59%

The compounds below were run against T3, P-glycoprotein (ABCB1, MDR1) ATPase (assay: Effect on basal ATPase hydrolysis of recombinant human MDR1 expressed in Pichia pastoris measured after 30 mins in presence of NADH by coupled enzyme assay (reference value: 100 +/- 5 %)). Conditions: recombinant human MDR1 (P-gp) expressed in Pichia pastoris, read-out: Activity.
Parameters: scale not given: the % may be the effect or the level left

Compound | Activity at 0.5 h
Cc1cc(C)c(-c2cc(NC(=O)CSc3nnc4c(n3)[nH]c3ccccc34)n(-c3ccccc3)n2)cc1C | 87%
Cc1cc(C)c(-c2cc(NC(=O)CSCC(=O)Nc3ccc4ncsc4c3)n(-c3ccccc3)n2)cc1C | 84%

What follows are compounds tested against P-glycoprotein 1 Abcb1a (Mus musculus) (assay: Inhibition of spin-labelled adenine nucleotide interaction with mouse MDR3 P-gp expressed in Escherichia coli BL21 (DE3) assessed as apparent dissociation constant by ESR analysis (reference value: 36.5 +/- 3.6 uM)). Conditions: not given.

Compound | Kd
Cc1cc(C)c(-c2cc(NC(=O)CSc3nnc4c(n3)[nH]c3ccccc34)n(-c3ccccc3)n2)cc1C | 24.1 µM
Cc1cc(C)c(-c2cc(NC(=O)CSCC(=O)Nc3ccc4ncsc4c3)n(-c3ccccc3)n2)cc1C | 25.6 µM

The compounds below were run on P-glycoprotein 1 Abcb1a (Mus musculus) (assay: Inhibition of 2',3'-(2,2,5,5,-tetramethyl-3-pyrroline-l-oxyl-3-carboxylic acid ester)ATP interaction with mouse MDR3 P-gp expressed in Escherichia coli BL21 (DE3) assessed as reduction in ATP binding from 2 to 1 of nucleotide to mol of protein by ESR analysis (reference value: 1.8 +/- 0.1)). Conditions: not given.

Compound | Activity
Cc1cc(C)c(-c2cc(NC(=O)CSc3nnc4c(n3)[nH]c3ccccc34)n(-c3ccccc3)n2)cc1C | 1.8
Cc1cc(C)c(-c2cc(NC(=O)CSCC(=O)Nc3ccc4ncsc4c3)n(-c3ccccc3)n2)cc1C | 1.9
